Activity calls are given as the source filed them. No cut-off for these calls is given here.
Experiments:
DU-145 = assay: Anticancer activity against human DU145 cells after 48 hrs by MTT assay; type: functional, cell-based; conditions: DU-145, 48 h
In short: (§1)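 MTT assay: 1×10⁴ cells/well seeded in DMEM with 10% FBS, 24 h at 37°C in CO₂ before dosing. Compounds diluted in medium, vehicle control included, 48 h exposure. MTT (5 mg/mL stock) added for 4 h, formazan dissolved in DMSO, absorbance read at 540 nm. IC50 averaged from three individual experiments.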

HT-29 = assay: Anticancer activity against human HT-29 cells after 48 hrs by MTT assay; type: functional, cell-based; conditions: HT-29, 48 h; in short: as §1
HeLa = assay: Anticancer activity against human HeLa cells after 48 hrs by MTT assay; type: functional, cell-based; in short: as §1
A549 [1] = assay: Anticancer activity against human A549 cells after 48 hrs by MTT assay; type: functional, cell-based; conditions: A549, 48 h; in short: as §1
ACHN = assay: Anticancer activity against human ACHN cells after 48 hrs by MTT assay; type: functional, cell-based; in short: as §1
A549 [2] = assay: Induction of apoptosis in human A549 cells assessed as DNA fragmentation at 1 uM after 48 hrs by agarose gel electrophoresis; type: functional, cell-based
In short: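 After 24 h settling, 1×10⁶ A549 cells/well treated 48 h at 1 µM. Pellet washed in PBS and lysed. Supernatant given SDS and RNase A for 2 h at 56°C, then proteinase K for 2 h at 37°C. DNA precipitated with ammonium acetate and cold ethanol at -80°C, washed in 80% ethanol, dissolved in TE. Laddering on 2% agarose gel.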

A549 [3] = assay: Cell cycle arrest in human A549 cells assessed as accumulation at S phase at 1 uM after 48 hrs by propidium iodide staining-based flow cytometric analysis (reference value: 3.57%); type: functional
A549 [4] = assay: Induction of apoptosis in human A549 cells assessed as nuclear condensation at 1 uM after 48 hrs by Hoechst staining-based fluorescence microscopic analysis; type: functional, cell-based
In short: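 10,000 A549 cells on coverslips, 24 h, then fresh medium with compound at 1 µM for 48 h. Vehicle control 0.001% DMSO. Hoechst 33258 added with 4% paraformaldehyde for 30 min at 37°C. Random fields imaged by fluorescence microscopy and scored qualitatively for chromatin condensation and nuclear fragmentation.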

A549 [5] = assay: Cell cycle arrest in human A549 cells assessed as accumulation at sub-G1 phase at 0.5 uM after 48 hrs by propidium iodide staining-based flow cytometric analysis (reference value: 6.47%); type: functional
A549 [6] = assay: Cell cycle arrest in human A549 cells assessed as accumulation at S phase at 0.5 uM after 48 hrs by propidium iodide staining-based flow cytometric analysis (reference value: 3.57%); type: functional
A549 [7] = assay: Cell cycle arrest in human A549 cells assessed as accumulation at sub-G1 phase at 1 uM after 48 hrs by propidium iodide staining-based flow cytometric analysis (reference value: 6.47%); type: functional
A549 [8] = assay: Induction of apoptosis in human A549 cells assessed as caspase-3 activation at 1 to 2 uM after 48 hrs by ELISA relative to control; type: functional
In short: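 Colorimetric caspase-3 kit used. A549 cells treated 48 h at 1 and 2 µM, pelleted, washed in PBS, lysed 15 min, spun 15 min. Supernatant assayed by ELISA-based readout, fold change versus untreated control. Mean of two experiments, each in triplicate.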

A549 [9] = assay: Cell cycle arrest in human A549 cells assessed as accumulation at G0/G1 phase at 0.5 uM after 48 hrs by propidium iodide staining-based flow cytometric analysis (reference value: 78.23%); type: functional
Tubulin = assay: Inhibition of tubulin (unknown origin) polymerization measured for 1 hr by fluorescence assay; type: protein-complex assay, Homo sapiens
A549 [10] = assay: Cell cycle arrest in human A549 cells assessed as accumulation at G0/G1 phase at 1 uM after 48 hrs by propidium iodide staining-based flow cytometric analysis (reference value: 78.23%); type: functional
A549 [11] = assay: Cell cycle arrest in human A549 cells assessed as accumulation at G2/M phase at 1 uM after 48 hrs by propidium iodide staining-based flow cytometric analysis (reference value: 11.73%); type: functional
A549 [12] = assay: Cell cycle arrest in human A549 cells assessed as accumulation at G2/M phase at 0.5 uM after 48 hrs by propidium iodide staining-based flow cytometric analysis (reference value: 11.73%); type: functional
Tubulin (Homo sapiens) [13] = molecular target: T1, Tubulin (Homo sapiens) (UniProt P68371+Q9H4B7+P0DPH7+P68366+Q13509+Q71U36+P04350+Q3ZCM7+P07437+P68363+Q9BQE3+Q6PEY2+Q13885+Q9BVA1+Q9BUF5); assay: Inhibition of alpha-tubulin polymerization in human A549 cells at 1 uM after 48 hrs by immunohistochemical analysis; type: cell-based
In short: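 A549 cells on coverslips treated 48 h at 1 µM. Fixed in 4% paraformaldehyde for 20 min, permeabilised with 0.2% Triton X-100 for 5 min, then methanol overnight. Blocked in 1% BSA, anti-α-tubulin (1:1000) 2 h at room temperature, FITC anti-mouse secondary 1 h. Microtubule network integrity examined by fluorescence microscopy.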

Tubulin (Homo sapiens) [14] = molecular target: T1, Tubulin (Homo sapiens); assay: Inhibition of tubulin (unknown origin) polymerization at 3 uM measured for 1 hr by fluorescence assay relative to control; type: protein-complex assay
In short: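 Tubulin polymerization kit, fluorescence-reporter based. Reaction in PEM buffer with GTP, with or without compound at 3 µM final. Reporter incorporation followed as fluorescence increase (excitation 360 nm, emission 420 nm) for 1 h at 37°C. Mean of two experiments, each in triplicate.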

| SMILES | IC50 (DU-145) [µM] | IC50 (HT-29) [µM] | IC50 (HeLa) [µM] | IC50 (A549 [1]) [µM] | IC50 (ACHN) [µM] | Activity (A549 [2]) | Activity (A549 [3]) [%] | Activity (A549 [4]) | Activity (A549 [5]) [%] | Activity (A549 [6]) [%] | Activity (A549 [7]) [%] | fold change (FC) (A549 [8]) | Activity (A549 [9]) [%] | IC50 (Tubulin) [µM] | Activity (A549 [10]) [%] | Activity (A549 [11]) [%] | Activity (A549 [12]) [%] | inhibition (Tubulin (Homo sapiens) [13]) | inhibition (Tubulin (Homo sapiens) [14]) [%] |
| --- | --- | --- | --- | --- | --- | --- | --- | --- | --- | --- | --- | --- | --- | --- | --- | --- | --- | --- | --- |
| O=C1OCC2=C1C(c1ccc(-c3ccc(-c4cc(F)c(F)c(F)c4)cc3)cc1)c1c(-c3ccccc3)n[nH]c1N2 (stereo unspecified) | 6.5 | 6.45 | 7.07 | 4.36 | 7.52 | – | – | – | – | – | – | – | – | – | – | – | – | – | – |
| O=C1OCC2=C1C(c1ccc(-c3ccc(-c4cc(F)cc(F)c4)cc3)cc1)c1c(ccc3cn[nH]c13)N2 (stereo unspecified) | 1.28 | 1.02 | 1.23 | 0.91 | 0.95 | Active | 5.21 | Active | 1.27 | 4.39 | 1.22 | 3 | 69.78 | 2.74 | 41.23 | 52.34 | 24.56 | Active | 51.3 |
| O=C1OCC2=C1C(c1ccc(-c3ccc(-c4ccc(C(F)(F)F)cc4)cc3)cc1)c1c(ccc3cn[nH]c13)N2 (stereo unspecified) | 4.89 | 2.39 | 7.09 | 1.16 | 2.75 | – | – | – | – | – | – | – | – | – | – | – | – | – | – |
| O=C1OCC2=C1C(c1ccc(-c3ccc(-c4cc(F)c(F)c(F)c4)cc3)cc1)c1c(ccc3cn[nH]c13)N2 (stereo unspecified) | 6.91 | 8.91 | 5.49 | 3.98 | 7.41 | – | – | – | – | – | – | – | – | – | – | – | – | – | – |
| O=C1OCC2=C1C(c1ccc(-c3ccc(-c4ccc(OC(F)(F)F)cc4)cc3)cc1)c1cc3[nH]ccc3cc1N2 (stereo unspecified) | 6.02 | 9.33 | 7.41 | 5.12 | 5.37 | – | – | – | – | – | – | – | – | – | – | – | – | – | – |
| O=C1OCC2=C1C(c1ccc(-c3ccc(-c4ccc(F)cc4)cc3)cc1)c1c(-c3ccccc3)n[nH]c1N2 (stereo unspecified) | 4.16 | 3.31 | 3.8 | 1.47 | 2.18 | – | – | – | – | – | – | – | – | – | – | – | – | – | – |
| O=C1OCC2=C1C(c1ccc(-c3ccc(-c4ccc(OC(F)(F)F)cc4)cc3)cc1)c1c(ccc3cn[nH]c13)N2 (stereo unspecified) | 0.98 | 1 | 1.24 | 0.87 | 0.95 | Active | 2.35 | Active | 1.08 | 2.39 | 1.01 | 3 | 64.52 | 2.95 | 38.41 | 58.23 | 32.01 | Active | 60.1 |
| O=C1OCC2=C1C(c1ccc(-c3ccc(-c4ccc(F)cc4)cc3)cc1)c1c(ccc3cn[nH]c13)N2 (stereo unspecified) | 1.44 | 1.69 | 1.94 | 0.95 | 1.47 | – | – | – | – | – | – | – | – | – | – | – | – | – | – |
| O=C1OCC2=C1C(c1ccc(-c3ccc(-c4ccc(OC(F)(F)F)cc4)cc3)cc1)c1c(-c3ccccc3)n[nH]c1N2 (stereo unspecified) | 1.12 | 1.77 | 2.23 | 0.98 | 4.07 | – | – | – | – | – | – | – | – | – | – | – | – | – | – |
| COc1cc([C@@H]2c3cc4c(cc3[C@@H](O[C@@H]3O[C@@H]5CO[C@@H](C)O[C@H]5[C@H](O)[C@H]3O)[C@H]3COC(=O)[C@H]23)OCO4)cc(OC)c1O [ETOPOSIDE] | 3.17 | 1.47 | 2.75 | 2.45 | 2.04 | – | 3.76 | – | 4.93 | 4.24 | 4.01 | – | 70.74 | – | 46.09 | 46.14 | 20.09 | – | – |
| COc1cc([C@@H]2c3cc4c(cc3[C@H](O)[C@H]3COC(=O)[C@H]23)OCO4)cc(OC)c1OC [PODOFILOX] | 3.21 | 2.29 | – | 3.09 | 1.93 | – | – | – | – | – | – | – | – | – | – | – | – | – | 52 |
| O=C1OCC2=C1C(c1ccc(-c3ccc(-c4cc(F)cc(Cl)c4)cc3)cc1)c1c(-c3ccccc3)n[nH]c1N2 (stereo unspecified) | 5.75 | 6.3 | 6.02 | 2.88 | 3.16 | – | – | – | – | – | – | – | – | – | – | – | – | – | – |
| O=C1OCC2=C1C(c1ccc(-c3ccc(-c4cc(F)c(F)c(F)c4)cc3)cc1)c1cc3[nH]ccc3cc1N2 (stereo unspecified) | 13.2 | 6.6 | 10.5 | 5.49 | 6.45 | – | – | – | – | – | – | – | – | – | – | – | – | – | – |
| O=C1OCC2=C1C(c1ccc(-c3ccc(-c4cc(F)cc(Cl)c4)cc3)cc1)c1c(ccc3cn[nH]c13)N2 (stereo unspecified) | 12.6 | 9.42 | 7.53 | 7.41 | 9.33 | – | – | – | – | – | – | – | – | – | – | – | – | – | – |
| O=C1OCC2=C1C(c1ccc(-c3ccc(-c4ccc(C(F)(F)F)cc4)cc3)cc1)c1c(-c3ccccc3)n[nH]c1N2 (stereo unspecified) | 6.45 | 8.51 | 6.16 | 5.75 | 5.24 | – | – | – | – | – | – | – | – | – | – | – | – | – | – |
| O=C1OCC2=C1C(c1ccc(-c3ccc(-c4cc(F)cc(F)c4)cc3)cc1)c1cc3[nH]ccc3cc1N2 (stereo unspecified) | 8.7 | 6.45 | 8.51 | 5.49 | 5.75 | – | – | – | – | – | – | – | – | – | – | – | – | – | – |
| O=C1OCC2=C1C(c1ccc(-c3ccc(-c4ccc(C(F)(F)F)cc4)cc3)cc1)c1cc3[nH]ccc3cc1N2 (stereo unspecified) | 12.6 | 7.41 | 16.6 | 10 | 7.58 | – | – | – | – | – | – | – | – | – | – | – | – | – | – |
| O=C1OCC2=C1C(c1ccc(-c3ccc(-c4cc(F)cc(F)c4)cc3)cc1)c1c(-c3ccccc3)n[nH]c1N2 (stereo unspecified) | 10 | 5.83 | 8.12 | 6.72 | 14.1 | – | – | – | – | – | – | – | – | – | – | – | – | – | – |
| O=C1OCC2=C1C(c1ccc(-c3ccc(-c4ccc(F)cc4)cc3)cc1)c1cc3[nH]ccc3cc1N2 (stereo unspecified) | 7.24 | 8.91 | 9.54 | 4.36 | 5.75 | – | – | – | – | – | – | – | – | – | – | – | – | – | – |
| O=C1OCC2=C1C(c1ccc(-c3ccc(-c4cc(F)cc(Cl)c4)cc3)cc1)c1cc3[nH]ccc3cc1N2 (stereo unspecified) | 4.78 | 8.7 | 3.16 | 2.55 | 2.95 | – | – | – | – | – | – | – | – | – | – | – | – | – | – |

— ChEMBL document CHEMBL3259608, “Synthesis of a terphenyl substituted 4-aza-2,3-didehydropodophyllotoxin analogues as inhibitors of tubulin polymerization and apoptosis inducers” (Bioorg Med Chem, 2014)
